Experimental data published in ChEMBL document CHEMBL1135702, “Antitumor polycyclic acridines. 8.(1) Synthesis and telomerase-inhibitory activity of methylated pentacyclic acridinium salts” (J Med Chem, 2002).
pIC50: −log10 of the molar value.

Key:
[1] = Growth inhibition in the NCI 60 cell panel; type: functional; conditions: Homo sapiens
[2] = target: Telomerase reverse transcriptase (Homo sapiens, UniProt O14746); experiment: Inhibition of telomerase activity using TRAP assay
Method in brief: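 Telomerase came from lysates of exponentially growing A2780 cells (CHAPS buffer, 30 min on ice, 0.1 mM AEBSF), using 40 ng protein. TS primer was extended in TRAP buffer (pH 8.3, 68 mM KCl) with 50 μM dNTPs and [α-³²P]dCTP, compound at various final concentrations, for 20 min at 25 °C. After 85 °C inactivation, the CX primer was added with Taq for 31 PCR cycles. Products were read by phosphoimaging or scintillation counting.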

[3] = Selectivity index (GI50/Telomerase IC50)

Telomerase reverse transcriptase, sequence (O14746 whole entry): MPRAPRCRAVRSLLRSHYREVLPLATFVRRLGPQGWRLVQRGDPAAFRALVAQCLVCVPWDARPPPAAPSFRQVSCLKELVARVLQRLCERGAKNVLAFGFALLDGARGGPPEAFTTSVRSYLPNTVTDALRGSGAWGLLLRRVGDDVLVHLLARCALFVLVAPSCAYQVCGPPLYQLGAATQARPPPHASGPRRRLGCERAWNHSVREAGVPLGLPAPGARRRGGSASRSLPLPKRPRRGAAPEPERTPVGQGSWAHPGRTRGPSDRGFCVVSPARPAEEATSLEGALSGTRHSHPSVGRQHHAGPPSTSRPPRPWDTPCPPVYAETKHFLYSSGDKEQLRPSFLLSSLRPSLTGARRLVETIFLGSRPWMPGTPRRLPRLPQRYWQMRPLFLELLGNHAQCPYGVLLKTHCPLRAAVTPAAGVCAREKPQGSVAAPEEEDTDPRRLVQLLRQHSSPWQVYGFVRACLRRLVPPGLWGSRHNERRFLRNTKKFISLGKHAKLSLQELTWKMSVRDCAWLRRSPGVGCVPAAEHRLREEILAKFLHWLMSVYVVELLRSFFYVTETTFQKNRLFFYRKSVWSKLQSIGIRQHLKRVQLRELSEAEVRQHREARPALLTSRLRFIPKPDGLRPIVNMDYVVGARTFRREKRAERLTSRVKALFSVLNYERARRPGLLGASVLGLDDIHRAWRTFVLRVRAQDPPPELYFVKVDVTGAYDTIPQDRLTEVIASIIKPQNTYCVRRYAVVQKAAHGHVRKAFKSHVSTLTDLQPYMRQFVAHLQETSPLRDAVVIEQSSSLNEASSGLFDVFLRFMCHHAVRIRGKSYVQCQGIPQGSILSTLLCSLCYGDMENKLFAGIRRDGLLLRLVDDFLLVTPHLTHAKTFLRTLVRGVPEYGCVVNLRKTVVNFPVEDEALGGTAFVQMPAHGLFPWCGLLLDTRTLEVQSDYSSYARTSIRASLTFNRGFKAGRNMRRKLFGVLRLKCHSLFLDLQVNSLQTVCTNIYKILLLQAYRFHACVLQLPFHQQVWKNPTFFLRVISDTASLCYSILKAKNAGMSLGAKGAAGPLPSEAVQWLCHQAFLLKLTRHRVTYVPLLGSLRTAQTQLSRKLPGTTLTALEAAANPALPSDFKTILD

Compound	GI50 [1]	pIC50 [2]	SI [3]
Cc1cc2c3c([n+](C)c4ccccc4c3c1)-c1ccccc1N2C	1290 nM	6.12	1.7
Cc1cc2c3c([n+](C)c4ccc(Cl)cc4c3c1)-c1cc(Cl)ccc1N2C	4170 nM	6.60	17
CN1c2ccccc2-c2c3c1cccc3c1ccccc1[n+]2C	–	6.42	–
Cc1ccc2c(c1)-c1c3c(cc(C)cc3c3cc(C)ccc3[n+]1C)N2C	410 nM	6.60	1.8
Cc1cc2c3c([n+](C)c4ccc(F)cc4c3c1)-c1cc(F)ccc1N2C	13200 nM	6.48	40
c1ccc2c(c1)Nc1cccc3cc4[n+](c-2c13)CCC4	90 nM	–	–
CCN1c2ccccc2-c2c3c1cc(C)cc3c1ccccc1[n+]2CC	1100 nM	5.70	0.5
